Read-outs that look alike come from different tables or passages of the source.
Experiments:
Pf20S β5 = Pf20S β5 (Plasmodium falciparum, UniProt A0A5K1K7U1+Q8IJT1); test: biochemical; assay type: biochemical; settings: for activity against Pf20S: Pf20S β5
human i-20S β5i = human i-20S β5i (Homo sapiens, UniProt P20618+P28062); test: Proteasome IC50 determination, human i-20S β5i; assay type: biochemical
Summary of the method: (§1)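 Human i-20S (0.4 nM) assayed in 20 mM HEPES, 0.5 mM EDTA, 0.1 mg/mL BSA, pH 7.5, with 0.02% SDS and 15 µM Ac-ANW-AMC. Pf20S (1 nM) assayed in 50 mM Tris, 5 mM MgCl2, 1 mM DTT, pH 7.4, with 12 nM PA28α, 0.5 µM WLW-VS and 25 µM suc-LLVY-AMC. Test compound given as a 3-fold series, 100–0.0017 µM final. AMC read at 360/460 nm for 1–2 h; velocities fitted to a dose-response equation. Run in duplicate or triplicate.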

human c-20S β5c = human c-20S β5c (Homo sapiens, UniProt P20618+P28074); test: Proteasome IC50 determination, human c-20S β5c; assay type: biochemical
Summary of the method: as §1, with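 “c-20S (0.2” for “i-20S (0.4”, “25” for “15”, “suc-LLVY-AMC.” for “Ac-ANW-AMC.”, “h; linear” for “h;”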

Pf Dd2^WT = test: Parasite growth inhibition assay, erythrocytic stage; assay type: cell-based, Plasmodium falciparum; settings: for EC50: read-out: EC50 Pf Dd2^WT; for inhibition of Pf growth: strain not stated in text (Figure 5A)
Dd2β6^A117D = test: as above; assay type: cell-based, Plasmodium falciparum; settings: for EC50: Plasmodium falciparum, 72 h, read-out: EC50 Dd2β6^A117D; for fold more resistant / reduced potency, Dd2β6^A117D versus parental Dd2: EC50 ratio
Dd2β5^A49S = test: as above; assay type: cell-based, Plasmodium falciparum; settings: for EC50: Plasmodium falciparum, 72 h, read-out: EC50 Dd2β5^A49S; for fold more resistant / reduced potency, Dd2β5^A49S versus parental Dd2: EC50 ratio
HepG2 cells = test: HepG2 cell viability assay; assay type: cell-based; settings: read-out: HepG2
[1] = test system: Pf strains Cam3.I^rev and Cam3.I^R539T; test: Extended RSA / parasite regrowth assay; assay type: cell-based, Plasmodium falciparum; settings: 6 h pulse as in RSA, parasitemia on day 7, ART-sensitive and ART-resistant lines
Summary of the method: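 Cultures repeatedly sorbitol-synchronized, then Percoll-sorbitol enriched for late stages, allowed 3 h reinvasion and sorbitol-treated again to give 0–3 h rings. Rings plated at 0.5% parasitemia and exposed to test compound (700 or 800 nM) for 6 h, then washed. Transferred into 3 mL culture for seven days; parasitemia scored by microscopy on day 7.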

[2] = test system: DHA-resistant clones DR1, DR2, DR4 derived from Dd2; test: Standard 72-h in vitro assay on DHA-resistant clones; assay type: cell-based, Plasmodium falciparum; settings: standard 72-h assay
i-20S/PA28α = test: Degradation of the modified β-casein by i-20S; assay type: biochemical, human; settings: β-casein pre-incubated with 100 μM compound, hemin and ascorbate; for degradation of β-casein by i-20S/PA28α, dialyzed set: then dialyzed; for degradation of β-casein by i-20S/PA28α, non-dialyzed control: not dialyzed
[3] = test system: P. berghei G2025^R551T (K13^R551T); test: Modified Peters' 4-day suppressive test for recrudescence, ART-resistant strain; assay type: in vivo, Swiss Webster mice; settings: ART 50 mg/kg, ATZ4 100 mg/kg i.p. day 0 to day 2
[4] = test system: Pf Dd2 proteins and peptides; assay type: cell-based, Plasmodium falciparum; settings: 700 nM for 6 h, Cy3-alkyne click, in-gel fluorescence
Dd2β6^A117DK13^R539T = test: Parasite growth inhibition, dual resistant strain; assay type: cell-based, Plasmodium falciparum; settings: EC50 fold change, three experiments (Figure 6B)
[5] = test system: Pf20S β5 in lysate of Dd2^WT; test: Blocking of MV151 labeling in parasite lysate; assay type: binding, Plasmodium falciparum; settings: 1 h preincubation of Dd2^WT lysate
Summary of the method: (§2)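 Dd2 wild-type or mutant parasite pellets lysed on ice for 1 h in 50 mM Tris-HCl, 5 mM MgCl2, 1 mM DTT, pH 7.4, then centrifuged; protein quantified by BCA. 5–10 µg of lysate protein preincubated with test compound for 1 h at 37°C. MV151 added at 2 µM final for a further 1 h at 37°C, protected from light. Run on 12% Bis-Tris SDS-PAGE and scanned at Cy3/TAMRA (λex 532, λem 560 nm).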

Pf20Sβ6^A117D = test: Blocking of MV151 labeling in parasite lysate; assay type: binding, Plasmodium falciparum; settings: 1 h preincubation of Dd2β6^A117D lysate
Summary of the method: as §2

Pf20Sβ5^A49S = test: Blocking of MV151 labeling in parasite lysate; assay type: binding, Plasmodium falciparum; settings: 1 h preincubation of Dd2β5^A49S lysate
Summary of the method: as §2

P. berghei ANKA lux = test: In vivo efficacy in mice infected with P. berghei ANKA lux; design: species or system Swiss Webster mice; settings: 20 mg/kg i.p. once daily day 3 to day 6, luminescence on day 7; positive control
[6] = Plasmodium falciparum, DD2, Erythrocyte, 72 h

| SMILES | IC50 (Pf20S β5) | IC50 (human i-20S β5i) | IC50 (human c-20S β5c) | EC50 (Pf Dd2^WT; [6]) | EC50 (Dd2β6^A117D) | EC50 (Dd2β5^A49S) | parasite regrowth after pulse [1] | susceptibility of DHA-resistant clones compared with WT Dd2 [2] | labeling of parasite proteins and peptides [4] | activity against Pf20S (Pf20S β5) | also measured |
| --- | --- | --- | --- | --- | --- | --- | --- | --- | --- | --- | --- |
| C[C@H]1[C@@H](CC(N)=O)O[C@@H]2O[C@@]3(C)CC[C@H]4[C@H](C)CC[C@@H]1[C@@]24OO3 [ART1, 2-((3R,5aS,6R,8aS,9R,10R,12R,12aR)-3,6,9-trimethyldecahydro-12H-3,12-epoxy[1,2]dioxepino[4,3-i]isochromen-10-yl)acetamide] | 9.2 µM | > 100 µM | > 100 µM | 0.0437 ± 0.0127 µM | 0.0279 ± 0.011 µM | 0.0302 ± 0.0026 µM | re-established normal growth | modestly resistant |  |  | activity against human proteasomes (human i-20S β5i; hu i-20S): inactive; activity against human proteasomes (human c-20S β5c; hu c-20S): inactive; EC50 (HepG2 cells; Homo sapiens, HepG2, 72 h): > 100 µM; degradation of β-casein by i-20S/PA28α, dialyzed set (i-20S/PA28α): unimpeded degradation of β-casein |
| C[C@@H]1CC[C@H]2[C@@H](C)C(=O)O[C@@H]3O[C@@]4(C)CC[C@@H]1[C@]32OO4 [ART, artemisinin, reference compound] |  |  |  |  |  |  |  |  | minimal labeling of proteins and peptides |  | mice with positive blood smear on day 6 [3]: 20%; mice with positive blood smear on day 8 [3]: 40%; mice with positive blood smear on day 10 [3]: 100% |
| C[C@H]1[C@@H](CC(=O)NCC(=O)N[C@@H](CC(=O)NC(C)(C)C)C(=O)NCCNC(=O)c2cc(-c3ccccc3F)ccc2F)O[C@@H]2O[C@@]3(C)CC[C@H]4[C@H](C)CC[C@@H]1[C@@]24OO3 [ATZ2, (S)-N4-(tert-butyl)-N1-(2-(2′,4-difluoro-[1,1′-biphenyl]-3-carboxamido)ethyl)-2-(2-(2-((3R,5aS,6R,8aS,9R,10R,12R,12aR)-3,6,9-trimethyldecahydro-12H-3,12-epoxy[1,2]dioxepino[4,3-i]isochromen-10-yl)acetamido)acetamido)succinamide] | 0.0029 ± 0.0006 µM | 0.073 ± 0.019 µM | 0.21 ± 0.04 µM | 0.003 ± 0.0006 µM | 0.0044 ± 0.0011 µM | 0.0109 ± 0.0026 µM |  |  |  | potency comparable with that of PI01 | times more potent than ART1 against Dd2 (Pf Dd2^WT; EC50 ratio): 10 times; fold improvement over PI01 against Dd2β6^A117D (Dd2β6^A117D): ≥ 5 fold; fold more resistant / reduced potency, Dd2β6^A117D versus parental Dd2 (Dd2β6^A117D): ≤ 2.9 fold; fold improvement over PI01 against Dd2β5^A49S (Dd2β5^A49S): > 100 fold; fold more resistant / reduced potency, Dd2β5^A49S versus parental Dd2 (Dd2β5^A49S): ≤ 3.6 fold; degradation of β-casein by i-20S/PA28α, non-dialyzed control (i-20S/PA28α): inhibited the degradation of β-casein |
| C[C@H]1[C@@H](CC(=O)N[C@@H](CCCN=[N+]=[N-])C(=O)N[C@@H](CC(=O)NC(C)(C)C)C(=O)NCCNC(=O)c2cc(-c3ccccc3F)ccc2F)O[C@@H]2O[C@@]3(C)CC[C@H]4[C@H](C)CC[C@@H]1[C@@]24OO3 [ATZ-P1, (S)-2-((S)-5-azido-2-(2-((3R,5aS,6R,8aS,9R,10R,12R,12aR)-3,6,9-trimethyldecahydro-12H-3,12-epoxy[1,2]dioxepino[4,3-i]isochromen-10-yl)acetamido)pentanamido)-N^4-(tert-butyl)-N^1-(2-(2′,4-difluoro-[1,1′-biphenyl]-3-carboxamido)ethyl)succinimide] |  |  |  |  |  |  |  |  | substantial labeling of proteins and peptides | highly potent inhibitors | inhibition of Pf growth (Pf Dd2^WT): highly potent inhibitors |
| C[C@H]1[C@@H](O)O[C@@H]2O[C@@]3(C)CC[C@H]4[C@H](C)CC[C@@H]1[C@@]24OO3 [DHA, dihydroartemisinin, reference compound] |  |  |  |  |  |  | re-established normal growth | highly resistant |  |  |  |
| C[C@H]1[C@@H](CC(=O)NCCCC(=O)N[C@@H](CC(=O)NC(C)(C)C)C(=O)NCCNC(=O)c2cc(-c3ccccc3F)ccc2F)O[C@@H]2O[C@@]3(C)CC[C@H]4[C@H](C)CC[C@@H]1[C@@]24O3 [Deoxy-ATZ4, (S)-N4-(tert-butyl)-N1-(2-(2′,4-difluoro-[1,1′-biphenyl]-3-carboxamido)ethyl)-2-(4-(2-((2R,3R,3aS,3a1R,6R,6aS,9S,10aR)-3,6,9-trimethyldecahydro-10aH-3a1,9-epoxyoxepino [4,3,2-ij]isochromen-2-yl)acetamido)butanamido)succinamide] |  |  |  |  |  |  |  | equally susceptible |  | potency comparable with that of PI01 | EC50 (Pf Dd2^WT; 72 h growth inhibition in red blood cells, mean ± SD): 0.0216 ± 0.0014 µM; fold less potent against Dd2β6^A117D compared with Dd2 and Dd2K13^R539T (Dd2β6^A117D; EC50 fold change, three experiments (Figure 6B)): 5.6 fold; EC50 (HepG2 cells; 72 h cell viability, mean ± SD): 10.8 µM; fold less potent against Dd2β6^A117DK13^R539T compared with Dd2 and Dd2K13^R539T (Dd2β6^A117DK13^R539T): 11.0 fold |
| CC(C)(C)NC(=O)C[C@H](NC(=O)CCCNC(=O)OC(C)(C)C)C(=O)NCCNC(=O)c1cc(-c2ccccc2F)ccc1F [PI01, tert-butyl (S)-(4-((4-(tert-butylamino)-1-((2-(2′,4-difluoro-[1,1′-biphenyl]-3-carboxamido)ethyl)amino)-1,4-dioxobutan-2-yl)amino)-4-oxobutyl)carbamate] | 0.006 ± 0.0008 µM | 0.2 ± 0.046 µM | 2 µM | 0.0074 ± 0.0002 µM | 0.121 ± 0.02 µM | > 2.77 µM | re-established normal growth |  |  |  | fold less active on hu i-20S than on Pf20S (human i-20S β5i; ratio of IC50 values): ~ 30 fold; fold less active on hu c-20S than on Pf20S (human c-20S β5c; ratio of IC50 values): ~300 fold; fold more resistant / reduced potency, Dd2β6^A117D versus parental Dd2 (Dd2β6^A117D): 16 fold; fold more resistant / reduced potency, Dd2β5^A49S versus parental Dd2 (Dd2β5^A49S): > 370 fold; EC50 (HepG2 cells; Homo sapiens, HepG2, 72 h): > 100 µM; blocking of MV151 labeling of β5 [5]: dose dependently blocked labeling of β5; blocking of MV151 labeling of β5 (Pf20Sβ6^A117D): prevented PI01 and ATZ4 from inhibiting; blocking of MV151 labeling of β5 (Pf20Sβ5^A49S): prevented PI01 and ATZ4 from inhibiting; degradation of β-casein by i-20S/PA28α, non-dialyzed control (i-20S/PA28α): inhibited the degradation of β-casein; degradation of β-casein by i-20S/PA28α, dialyzed set (i-20S/PA28α): unimpeded degradation of β-casein |
| CCN(CC)CCCC(C)Nc1ccnc2cc(Cl)ccc12 (stereo not shown) [chloroquine, reference compound] |  |  |  |  |  |  |  |  |  |  | parasite load (P. berghei ANKA lux): below the limit of detection |
| C[C@H]1[C@@H](CC(=O)N[C@@H](CCCN=[N+]=[N-])C(=O)N[C@@H](CC(=O)NC(C)(C)C)C(=O)NCCNC(=O)c2cc(-c3ccccc3F)ccc2F)O[C@@H]2O[C@@]3(C)CC[C@H]4[C@H](C)CC[C@@H]1[C@@]24O3 [deoxy-ATZ-P1, (S)-2-((S)-5-azido-2-(2-((2R,3R,3aS,3a^1R,6R,6aS,9S,10aR)-3,6,9-trimethyldecahydro-10aH-3a^1,9-epoxyoxepino[4,3,2-ij]isochromen-2-yl)acetamido)pentanamido)-N^4-(tert-butyl)-N^1-(2-(2′,4-difluoro-[1,1′-biphenyl]-3-carboxamido)ethyl)succinamide] |  |  |  |  |  |  |  |  | minimal labeling of proteins and peptides | highly potent inhibitors | inhibition of Pf growth (Pf Dd2^WT): highly potent inhibitors |
